Assays:
Format in all cases: functional, cell-based
A549 = assay: Antiproliferative activity against human A549 cells after 48 hrs by MTS assay; settings: A549, 48 h
Summary of the method: (§1)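 Cells grown in RPMI-1640 or DMEM with 10% FBS at 37 °C, 5% CO2. Seeded, 12 h at 37 °C, then 40 μM single-concentration screen, 48 h exposure, MTS read-out. Compounds reaching 50% growth inhibition retested at 0.064, 0.32, 1.6, 8 and 40 μM in triplicate; cisplatin and paclitaxel positive controls; IC50 by Reed and Muench method.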

RAW264.7 = assay: Inhibition of LPS-induced NO production in mouse RAW264.7 cells after 18 hrs by Griess assay; settings: RAW264.7, 18 h
Summary of the method: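 RAW264.7 macrophages seeded at 1.5 × 10^5 cells/well, given serial dilutions (top 20 μM) in triplicate, then stimulated with 1 μg/mL LPS for 18 h. Supernatant nitrite measured with Griess reagent, 5 min, absorbance 570 nm. L-NMMA positive control; parallel MTS viability check to exclude cytotoxic interference.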

MCF7 = assay: Antiproliferative activity against human MCF7 cells after 48 hrs by MTS assay; settings: MCF7, 48 h; summary of the method: as §1
HL-60 = assay: Antiproliferative activity against human HL60 cells after 48 hrs by MTS assay; settings: HL-60, 48 h; summary of the method: as §1
SW480 = assay: Antiproliferative activity against human SW480 cells after 48 hrs by MTS assay; settings: SW480, 48 h; summary of the method: as §1
SMMC-7721 = assay: Antiproliferative activity against human SMMC7721 cells after 48 hrs by MTS assay; settings: SMMC-7721, 48 h; summary of the method: as §1

With `C=C1C(=O)[C@]23C[C@@]1(O)C[C@H](OC(C)=O)[C@H]2[C@@]1(C)[C@H](C[C@H]3O)[C@](C)(COC(C)=O)CC[C@@H]1O` the IC50 (A549) was 13.4 µM, the IC50 (RAW264.7) was 1.8 µM and the IC50 (MCF7) was 4.8 µM. For the same compound, the IC50 (HL-60) was 3.2 µM, the IC50 (SW480) was 1.3 µM and the IC50 (SMMC-7721) was 3.9 µM.

For `C=C1C(=O)[C@]23C[C@@]1(O)C[C@H](OC(C)=O)[C@H]2[C@@]1(C)[C@H](C[C@H]3O)C(C)(C)CC[C@@H]1O`, the IC50 (A549) was 19.6 µM, the IC50 (RAW264.7) was 3.1 µM and the IC50 (MCF7) was 11 µM. For the same compound, the IC50 (HL-60) was 7 µM, the IC50 (SW480) was 2.5 µM and the IC50 (SMMC-7721) was 4.7 µM.

In the case of `C=C1C(=O)[C@@]23CC[C@@H]4C(C)(C)[C@@H](O)CC[C@@]4(C)[C@@H]2[C@@H](OC(C)=O)C[C@]1(O)C3`, the IC50 (A549) is reported as 4.4 µM, the IC50 (RAW264.7) is reported as 1 µM and the IC50 (MCF7) is reported as 2.9 µM. It also gave an IC50 (HL-60) of 1 µM, an IC50 (SW480) of 0.9 µM and an IC50 (SMMC-7721) of 1.5 µM.

With `C[C@@]1(CO)CCC[C@@]2(C)[C@H]1C[C@@H](O)C1=CC(=O)CC[C@@]12O` the IC50 (A549) was > 40 µM, the IC50 (MCF7) was > 40 µM and the IC50 (HL-60) was > 40 µM. The IC50 (SW480) was > 40 µM and the IC50 (SMMC-7721) was > 40 µM.

For `C=C1[C@@H](O)[C@@]23CC[C@@H]4[C@@](C)(CO)CCC[C@@]4(C)[C@@H]2[C@@H](OC(C)=O)C[C@]1(O)C3`, the IC50 (A549) was > 40 µM, the IC50 (MCF7) was > 40 µM and the IC50 (HL-60) was > 40 µM. The IC50 (SW480) was > 40 µM and the IC50 (SMMC-7721) was > 40 µM.

With `C=C1[C@@H](O)[C@@]23CC[C@@H]4[C@@](C)(CO)CCC[C@@]4(C)[C@@H]2[C@@H](O)C[C@]1(O)C3` the IC50 (A549) was > 40 µM, the IC50 (MCF7) was > 40 µM and the IC50 (HL-60) was > 40 µM. For the same compound, the IC50 (SW480) was > 40 µM and the IC50 (SMMC-7721) was > 40 µM.

With `C=C1[C@@H](O)[C@@]23CC[C@@H]4C(C)(C)[C@H](O)CC[C@@]4(C)[C@@H]2[C@@H](O)C[C@]1(O)C3` the IC50 (A549) was > 40 µM, the IC50 (MCF7) was > 40 µM and the IC50 (HL-60) was > 40 µM. For the same compound, the IC50 (SW480) was > 40 µM and the IC50 (SMMC-7721) was > 40 µM.

`C=C1[C@@H](O)[C@@]23CC[C@@H]4C(C)(C)[C@H](O)CC[C@@]4(C)[C@@H]2[C@@H](OC(C)=O)C[C@]1(O)C3` was tested, and the IC50 (A549) was > 40 µM, the IC50 (MCF7) was > 40 µM and the IC50 (HL-60) was > 40 µM. For the same compound, the IC50 (SW480) was > 40 µM and the IC50 (SMMC-7721) was > 40 µM.

With `CC(=O)O[C@H]1C(=O)[C@@]2(C)[C@H]([C@H](OC(=O)c3ccccc3)[C@]3(O)C[C@H](OC(=O)[C@H](O)[C@@H](NC(=O)c4ccccc4)c4ccccc4)C(C)=C1C3(C)C)[C@]1(OC(C)=O)CO[C@@H]1C[C@@H]2O` [PACLITAXEL] the IC50 (A549) was < 0.008 µM, the IC50 (MCF7) was < 0.008 µM and the IC50 (HL-60) was < 0.008 µM. For the same compound, the IC50 (SW480) was < 0.008 µM and the IC50 (SMMC-7721) was < 0.008 µM.

With `C=C1C(=O)[C@]23C[C@@]1(O)C[C@H](OC(C)=O)[C@H]2[C@@]1(C)[C@H](C[C@H]3O)[C@](C)(CO)CC[C@@H]1O` the IC50 (A549) was > 40 µM, the IC50 (MCF7) was > 40 µM and the IC50 (HL-60) was > 40 µM. For the same compound, the IC50 (SW480) was > 40 µM and the IC50 (SMMC-7721) was > 40 µM.

Work on `CNC(=N)NCCC[C@H](N)C(=O)O` [TILARGININE ACETATE] yielded an IC50 (RAW264.7) of 39.9 µM.

With `C=C1[C@@H](O)[C@@]23CC[C@@H]4C(C)(C)[C@@H](O)CC[C@@]4(C)[C@@H]2[C@@H](OC(C)=O)C[C@]1(O)C3` the IC50 (A549) was > 40 µM, the IC50 (MCF7) was > 40 µM and the IC50 (HL-60) was > 40 µM. The IC50 (SW480) was > 40 µM and the IC50 (SMMC-7721) was > 40 µM.

For `C=C1[C@@H](O)[C@@]23CC[C@H]4[C@@](C)(CCC[C@@]4(C)C=O)[C@@H]2[C@@H](OC(C)=O)C[C@]1(O)C3`, the IC50 (A549) was > 40 µM, the IC50 (MCF7) was > 40 µM and the IC50 (HL-60) was > 40 µM. The IC50 (SW480) was > 40 µM and the IC50 (SMMC-7721) was > 40 µM.
